Results from ChEMBL document CHEMBL5058577, “EUbOPEN Chemogenomics Library 2 (Multiplex)” (2022).

Tested on: HEK-293T
Assay: Multiplex assay against HEK293T
Type: toxicity, cell-based
Conditions: human
How it was run: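 Phenotypes for tubulin, mitochondrial mass and membrane permeability are expressed as per cents of healthy-nucleus cells. Cells were stained live at seeding with Hoechst33342, BioTracker Green Microtubule Cytoskeleton Dye, MitoTracker Red and Annexin V Alexa Fluor 680, then imaged after compound addition on a CQ1 microscope at 37°C and 5% CO2. Machine-learning gating in CellPathfinder separated Hoechst high-intensity objects from normal cells, divided normal cells by nuclear state (healthy, pyknosed, fragmented) and divided pyknosed cells into mitotic or apoptotic.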

[1] = 12 h, 1 µM, compound concentration 1 uM, replicate 1
[2] = 12 h, 1 µM, compound concentration 1 uM, replicate 2
[3] = 12 h, 10 µM, compound concentration 10 uM, replicate 1
[4] = 12 h, 10 µM, compound concentration 10 uM, replicate 2
[5] = 24 h, 1 µM, compound concentration 1 uM, replicate 1
[6] = 24 h, 1 µM, compound concentration 1 uM, replicate 2
[7] = 24 h, 10 µM, compound concentration 10 uM, replicate 1
[8] = 24 h, 10 µM, compound concentration 10 uM, replicate 2
[9] = 48 h, 1 µM, compound concentration 1 uM, replicate 1
[10] = 48 h, 1 µM, compound concentration 1 uM, replicate 2
[11] = 48 h, 10 µM, compound concentration 10 uM, replicate 1
[12] = 48 h, 10 µM, compound concentration 10 uM, replicate 2

N#Cc1c(Oc2cccc(OS(=O)(=O)CCCC(F)(F)F)c2)cccc1C(F)(F)F
Population Apoptotic (%) [1]: 35%
Population Fragmented Nuclei (%) [1]: 4%
Population Healthy Nuclei (%) [1]: 86%
Population Hoechst High Intensity Objects (%) [1]: 5%
Population Membrane Permeable-Phenotype (%) [1]: 0%
Population Mitochondria Different-Phenotype (%) [1]: 46%
Population Mitotic Cells (%) [1]: 65%
Population Normal (%) [1]: 94%
Population Pyknosed Nuclei (%) [1]: 8%
Population Tubulin-Different-Phenotype (%) [1]: 38%
Total Cell Count [1]: 490
Population Apoptotic (%) [2]: 63%
Population Fragmented Nuclei (%) [2]: 6%
Population Healthy Nuclei (%) [2]: 75%
Population Hoechst High Intensity Objects (%) [2]: 11%
Population Mitochondria Different-Phenotype (%) [2]: 60%
Population Mitotic Cells (%) [2]: 36%
Population Normal (%) [2]: 88%
Population Pyknosed Nuclei (%) [2]: 17%
Population Tubulin-Different-Phenotype (%) [2]: 28%
Total Cell Count [2]: 349
Population Apoptotic (%) [3]: 42%
Population Fragmented Nuclei (%) [3]: 8%
Population Healthy Nuclei (%) [3]: 65%
Population Hoechst High Intensity Objects (%) [3]: 10%
Population Membrane Permeable-Phenotype (%) [3]: 0%
Population Mitochondria Different-Phenotype (%) [3]: 74%
Population Mitotic Cells (%) [3]: 57%
Population Normal (%) [3]: 89%
Population Pyknosed Nuclei (%) [3]: 25%
Population Tubulin-Different-Phenotype (%) [3]: 65%
Total Cell Count [3]: 290
Population Apoptotic (%) [4]: 44%
Population Fragmented Nuclei (%) [4]: 6%
Population Healthy Nuclei (%) [4]: 64%
Population Hoechst High Intensity Objects (%) [4]: 40%
Population Mitochondria Different-Phenotype (%) [4]: 81%
Population Mitotic Cells (%) [4]: 55%
Population Normal (%) [4]: 59%
Population Pyknosed Nuclei (%) [4]: 28%
Population Tubulin-Different-Phenotype (%) [4]: 58%
Total Cell Count [4]: 318
Population Apoptotic (%) [5]: 28%
Population Fragmented Nuclei (%) [5]: 10%
Population Healthy Nuclei (%) [5]: 77%
Population Hoechst High Intensity Objects (%) [5]: 3%
Population Membrane Permeable-Phenotype (%) [5]: 0%
Population Mitochondria Different-Phenotype (%) [5]: 34%
Population Mitotic Cells (%) [5]: 71%
Population Normal (%) [5]: 96%
Population Pyknosed Nuclei (%) [5]: 12%
Population Tubulin-Different-Phenotype (%) [5]: 26%
Total Cell Count [5]: 654
Population Apoptotic (%) [6]: 60%
Population Fragmented Nuclei (%) [6]: 8%
Population Healthy Nuclei (%) [6]: 81%
Population Hoechst High Intensity Objects (%) [6]: 9%
Population Mitochondria Different-Phenotype (%) [6]: 48%
Population Mitotic Cells (%) [6]: 40%
Population Normal (%) [6]: 90%
Population Pyknosed Nuclei (%) [6]: 9%
Population Tubulin-Different-Phenotype (%) [6]: 20%
Total Cell Count [6]: 412
Population Apoptotic (%) [7]: 43%
Population Fragmented Nuclei (%) [7]: 9%
Population Healthy Nuclei (%) [7]: 77%
Population Hoechst High Intensity Objects (%) [7]: 13%
Population Membrane Permeable-Phenotype (%) [7]: 0%
Population Mitochondria Different-Phenotype (%) [7]: 66%
Population Mitotic Cells (%) [7]: 56%
Population Normal (%) [7]: 86%
Population Pyknosed Nuclei (%) [7]: 13%
Population Tubulin-Different-Phenotype (%) [7]: 56%
Total Cell Count [7]: 338
Population Apoptotic (%) [8]: 45%
Population Fragmented Nuclei (%) [8]: 10%
Population Healthy Nuclei (%) [8]: 61%
Population Hoechst High Intensity Objects (%) [8]: 47%
Population Mitochondria Different-Phenotype (%) [8]: 68%
Population Mitotic Cells (%) [8]: 54%
Population Normal (%) [8]: 52%
Population Pyknosed Nuclei (%) [8]: 27%
Population Tubulin-Different-Phenotype (%) [8]: 41%
Total Cell Count [8]: 312
Population Apoptotic (%) [9]: 20%
Population Fragmented Nuclei (%) [9]: 13%
Population Healthy Nuclei (%) [9]: 81%
Population Hoechst High Intensity Objects (%) [9]: 1%
Population Membrane Permeable-Phenotype (%) [9]: 1%
Population Mitochondria Different-Phenotype (%) [9]: 21%
Population Mitotic Cells (%) [9]: 79%
Population Normal (%) [9]: 98%
Population Pyknosed Nuclei (%) [9]: 5%
Population Tubulin-Different-Phenotype (%) [9]: 15%
Total Cell Count [9]: 986
Population Apoptotic (%) [10]: 56%
Population Fragmented Nuclei (%) [10]: 12%
Population Healthy Nuclei (%) [10]: 82%
Population Hoechst High Intensity Objects (%) [10]: 5%
Population Membrane Permeable-Phenotype (%) [10]: 0%
Population Mitochondria Different-Phenotype (%) [10]: 23%
Population Mitotic Cells (%) [10]: 43%
Population Normal (%) [10]: 94%
Population Tubulin-Different-Phenotype (%) [10]: 13%
Total Cell Count [10]: 568
Population Apoptotic (%) [11]: 44%
Population Fragmented Nuclei (%) [11]: 11%
Population Healthy Nuclei (%) [11]: 78%
Population Hoechst High Intensity Objects (%) [11]: 5%
Population Membrane Permeable-Phenotype (%) [11]: 0%
Population Mitochondria Different-Phenotype (%) [11]: 44%
Population Mitotic Cells (%) [11]: 55%
Population Normal (%) [11]: 94%
Population Pyknosed Nuclei (%) [11]: 10%
Population Tubulin-Different-Phenotype (%) [11]: 29%
Total Cell Count [11]: 464
Population Apoptotic (%) [12]: 58%
Population Healthy Nuclei (%) [12]: 69%
Population Hoechst High Intensity Objects (%) [12]: 24%
Population Mitochondria Different-Phenotype (%) [12]: 47%
Population Mitotic Cells (%) [12]: 41%
Population Normal (%) [12]: 75%
Population Pyknosed Nuclei (%) [12]: 18%
Population Tubulin-Different-Phenotype (%) [12]: 23%
Total Cell Count [12]: 363
